≈ marks a conversion by molar mass, not a printed value.
Legend:
[1] = system: Candida albicans; test: Antifungal activity against Candida albicans ATCC 76615 after 48 hrs by disc diffusion method; type: functional; conditions: ATCC 76615, 48 h
Procedure, shortened: (§1)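 Disc diffusion on modified Sabouraud-chloramphenicol agar (1% peptone, 2% glucose, […]), compounds as sterile-water stocks; fluconazole and polyoxin B positive controls; MIC (mg/L) recorded after 48 h at 37 °C.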

[2] = system: Escherichia coli; test: Antibacterial activity against Escherichia coli JM 109 after overnight incubation by disc diffusion method; type: functional
Procedure, shortened: (§2)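 Agar disc diffusion on beef extract–peptone medium (1% peptone, 0.3% beef extract, 0.5% NaCl, […]), compounds dissolved in sterile water; streptomycin sulfate positive control; plates incubated overnight at 37 °C, then MIC recorded (mg/L).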

[3] = system: Bacillus spizizenii; test: Antibacterial activity against Bacillus subtilis ATCC 6633 after overnight incubation by disc diffusion method; type: functional; procedure, shortened: as §2
[4] = system: Pseudomonas aeruginosa; test: Antibacterial activity against Pseudomonas aeruginosa CR56 after overnight incubation by disc diffusion method; type: functional; procedure, shortened: as §2
[5] = system: Bacillus; test: Antibacterial activity against Bacillus proteus after overnight incubation by disc diffusion method; type: functional; procedure, shortened: as §2
[6] = system: Staphylococcus aureus; test: Antibacterial activity against methicillin-resistant Staphylococcus aureus N315 after overnight incubation by disc diffusion method; type: functional
Procedure, shortened: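 Disc diffusion on beef extract-peptone agar (1% peptone, 0.3% beef extract, 0.5% NaCl, […]); compounds dissolved in sterile water; streptomycin sulfate positive control; plates incubated overnight at 37 °C, then MIC (mg/L) recorded.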

[7] = system: Cryptococcus neoformans; test: Antifungal activity against Cryptococcus neoformans after 48 hrs by disc diffusion method; type: functional; procedure, shortened: as §1
[8] = system: Aspergillus flavus; test: Antifungal activity against Aspergillus flavus after 48 hrs by disc diffusion method; type: functional; procedure, shortened: as §1
[9] = Inhibition of Saccharomyces cerevisiae CGMCC 2.145 chitin synthase assessed as UDP-GlcNAc conversion to chitin after 45 mins by ELISA
Procedure, shortened: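 Enzyme prepared from S. cerevisiae cells sonicated at 4 °C in 50 mM Tris–HCl pH 7.0 with protease inhibitors and PMSF; 55,000 g membrane pellet used. Wells hold UDP-GlcNAc plus 320 mM GlcNAc, compound in Tris buffer (final DMSO below 3%), 45 min at 37 °C. Chitin detected with HRP–wheat germ agglutinin, TMB read at 450 nm against a chitin standard curve; IC50 derived.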

[10] = system: Staphylococcus aureus; test: Antibacterial activity against Staphylococcus aureus ATCC 25923 after overnight incubation by disc diffusion method; type: functional; procedure, shortened: as §2
[11] = system: Aspergillus flavus; test: Ratio of polyoxin B MIC to compound MIC for Aspergillus flavus; type: functional
[12] = system: Aspergillus flavus; test: Ratio of fluconazole MIC to compound MIC for Aspergillus flavus; type: functional
[13] = system: Candida albicans; test: Ratio of polyoxin B MIC to compound MIC for Candida albicans ATCC 76615; type: functional
[14] = system: Candida albicans; test: Ratio of fluconazole MIC to compound MIC for Candida albicans ATCC 76615; type: functional

SMILES	MIC [1] [µg/mL]	MIC [2] [µg/mL]	MIC [3] [µg/mL]	MIC [4] [µg/mL]	MIC [5] [µg/mL]	MIC [6] [µg/mL]	MIC [7] [µg/mL]	MIC [8] [µg/mL]	IC50 [9] [µM]	MIC [10] [µg/mL]	Ratio [11]	Ratio [12]	Ratio [13]	Ratio [14]
CN(CC(=O)NCc1ccccc1)CC(O)Cn1c(=O)c2ccccc2n(C)c1=O.Cl (configuration not stated)	32	≥ 512	≥ 512	≥ 512	≥ 512	≥ 512	64	32	130	≥ 512				
OC(Cn1cncn1)(Cn1cncn1)c1ccc(F)cc1F [FLUCONAZOLE]	32 (≈ 104 µM)						2 (≈ 6.53 µM)	64 (≈ 209 µM)						
CN(CC(=O)N(Cc1ccccc1)Cc1ccccc1)CC(O)Cn1c(=O)c2ccccc2n(C)c1=O.Cl (configuration not stated)	64	≥ 512	≥ 512	≥ 512	≥ 512	≥ 512	2	4	160	≥ 512	8	16		
CN(CC(=O)Nc1ccccc1)CC(O)Cn1c(=O)c2ccccc2n(C)c1=O.Cl (configuration not stated)	32	≥ 512	≥ 512	≥ 512	≥ 512	≥ 512	64	> 512	> 750	≥ 512				
CN(CC(=O)Nc1cccc([N+](=O)[O-])c1)CC(O)Cn1c(=O)c2ccccc2n(C)c1=O.Cl (configuration not stated)	4	≥ 512	≥ 512	≥ 512	≥ 512	≥ 512	8	4	240	≥ 512	8	16	4	8
CN(CC(=O)Nc1ccccc1[N+](=O)[O-])CC(O)Cn1c(=O)c2ccccc2n(C)c1=O.Cl (configuration not stated)	> 512	≥ 512	≥ 512	≥ 512	≥ 512	≥ 512	32	64	210	≥ 512				
COC(=O)c1ccccc1NC(=O)CN(C)CC(O)Cn1c(=O)c2ccccc2n(C)c1=O.Cl (configuration not stated)	32	≥ 512	≥ 512	≥ 512	≥ 512	≥ 512	2	4	170	≥ 512	8	16		
CN(CC(=O)Nc1ccc(CC#N)cc1)CC(O)Cn1c(=O)c2ccccc2n(C)c1=O.Cl (configuration not stated)	4	≥ 512	≥ 512	≥ 512	≥ 512	≥ 512	4	8	120	≥ 512			4	8
COc1ccc(NC(=O)CN(C)CC(O)Cn2c(=O)c3ccccc3n(C)c2=O)cc1.Cl (configuration not stated)	16	≥ 512	≥ 512	≥ 512	≥ 512	≥ 512	128	16	180	≥ 512				
CCCN(CCC)C(=O)CN(C)CC(O)Cn1c(=O)c2ccccc2n(C)c1=O.Cl (configuration not stated)	> 512	≥ 512	≥ 512	≥ 512	≥ 512	≥ 512	16	32	390	≥ 512				
CN(CC(=O)Nc1ccc(Cl)cc1)CC(O)Cn1c(=O)c2ccccc2n(C)c1=O.Cl (configuration not stated)	16	≥ 512	≥ 512	≥ 512	≥ 512	≥ 512	2	128	160	≥ 512				
CN[C@@H]1[C@H](O[C@H]2[C@H](O[C@H]3[C@H](O)[C@@H](O)[C@H](N=C(N)N)[C@@H](O)[C@@H]3N=C(N)N)O[C@@H](C)[C@]2(O)C=O)O[C@@H](CO)[C@H](O)[C@H]1O.CN[C@@H]1[C@H](O[C@H]2[C@H](O[C@H]3[C@H](O)[C@@H](O)[C@H](N=C(N)N)[C@@H](O)[C@@H]3N=C(N)N)O[C@@H](C)[C@]2(O)C=O)O[C@@H](CO)[C@H](O)[C@H]1O.O=S(=O)(O)O.O=S(=O)(O)O.O=S(=O)(O)O [STREPTOMYCIN SULFATE]		64	64	64	64	64				64				
CCN(CC)C(=O)CN(C)CC(O)Cn1c(=O)c2ccccc2n(C)c1=O.Cl (configuration not stated)	64	≥ 512	≥ 512	≥ 512	≥ 512	≥ 512	16	8	340	≥ 512				
CN(CC(=O)Nc1ccc(C(F)(F)F)cc1)CC(O)Cn1c(=O)c2ccccc2n(C)c1=O.Cl (configuration not stated)	32	≥ 512	≥ 512	≥ 512	≥ 512	≥ 512	32	8	110	≥ 512				
CN(CC(=O)N(C)c1ccccc1)CC(O)Cn1c(=O)c2ccccc2n(C)c1=O.Cl (configuration not stated)	64	≥ 512	≥ 512	≥ 512	≥ 512	≥ 512	8	256	320	≥ 512				
CN(CC(=O)N1CCCCC1)CC(O)Cn1c(=O)c2ccccc2n(C)c1=O.Cl (configuration not stated)	32	≥ 512	≥ 512	≥ 512	≥ 512	≥ 512	512		> 750	≥ 512				
CN(CC(=O)Nc1ccc([N+](=O)[O-])cc1)CC(O)Cn1c(=O)c2ccccc2n(C)c1=O.Cl (configuration not stated)	> 512	≥ 512	≥ 512	≥ 512	≥ 512	≥ 512	64	64	> 750	≥ 512				
CN(CC(=O)NC(C)(C)C)CC(O)Cn1c(=O)c2ccccc2n(C)c1=O.Cl (configuration not stated)	> 512	≥ 512	≥ 512	≥ 512	≥ 512	≥ 512	128	64	140	≥ 512				
CN(CC(=O)Nc1ccccc1Cl)CC(O)Cn1c(=O)c2ccccc2n(C)c1=O.Cl (configuration not stated)	64	≥ 512	≥ 512	≥ 512	≥ 512	≥ 512	2	32	260	≥ 512				
Cc1ccc(NC(=O)CN(C)CC(O)Cn2c(=O)c3ccccc3n(C)c2=O)cc1.Cl (configuration not stated)	32	≥ 512	≥ 512	≥ 512	≥ 512	≥ 512	2	32	80	≥ 512				
NC(=O)OC[C@H](O)[C@@H](O)[C@H](N)C(=O)N[C@H](C(=O)O)[C@H]1O[C@@H](n2cc(CO)c(=O)[nH]c2=O)[C@H](O)[C@@H]1O [POLYOXIN B]	16 (≈ 31.5 µM)						4 (≈ 7.88 µM)	32 (≈ 63.1 µM)	180					
CN(CC(=O)NCc1ccc(Cl)cc1)CC(O)Cn1c(=O)c2ccccc2n(C)c1=O.Cl (configuration not stated)	32	≥ 512	≥ 512	≥ 512	≥ 512	≥ 512	64	64	> 750	≥ 512				

From ChEMBL document CHEMBL3286331, “Design, synthesis and evaluation of novel quinazoline-2,4-dione derivatives as chitin synthase inhibitors and antifungal agents” (Bioorg Med Chem, 2014)
